Measurements reported in ChEMBL document CHEMBL3860041, “Synthesis, biological evaluation and molecular modeling study of some new methoxylated 2-benzylthio-quinazoline-4(3H)-ones as nonclassical antifolates” (Bioorg Med Chem Lett, 2016).

Columns and labels:
Type in all cases: functional
[1] = Growth inhibition of human K562 cells at 10 uM after 48 hrs by SRB assay relative to control; conditions: K562, 48 h, read-out: GI
In short: (§1)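 NCI 60-cell-line panel, nine tumor subpanels; compounds tested at a single dose of 10 μM in the primary screen.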

[2] = Growth inhibition of human HOP62 cells at 10 uM after 48 hrs by SRB assay relative to control; conditions: HOP-62, 48 h, read-out: GI; in short: as §1
[3] = Growth inhibition of human NCI-H23 cells at 10 uM after 48 hrs by SRB assay relative to control; conditions: NCI-H23, 48 h, read-out: GI; in short: as §1
[4] = Growth inhibition of human NCI-H460 cells at 10 uM after 48 hrs by SRB assay relative to control; conditions: NCI-H460, 48 h, read-out: GI; in short: as §1
[5] = Growth inhibition of human NCI-H522 cells at 10 uM after 48 hrs by SRB assay relative to control; conditions: NCI-H522, 48 h, read-out: GI; in short: as §1
[6] = Growth inhibition of human HCT116 cells at 10 uM after 48 hrs by SRB assay relative to control; conditions: HCT-116, 48 h, read-out: GI; in short: as §1
[7] = Growth inhibition of human HCT15 cells at 10 uM after 48 hrs by SRB assay relative to control; conditions: HCT-15, 48 h, read-out: GI; in short: as §1
[8] = Growth inhibition of human KM12 cells at 10 uM after 48 hrs by SRB assay relative to control; conditions: KM12, 48 h, read-out: GI; in short: as §1
[9] = Growth inhibition of human SW620 cells at 10 uM after 48 hrs by SRB assay relative to control; conditions: SW-620, 48 h, read-out: GI
In short: (§2)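 Primary screen across the full NCI 60 human tumour cell line panel, which covers nine tumour subpanels. A single dose of 10 μM was applied to each line, and growth was recorded for each cell line.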

[10] = Growth inhibition of human SF295 cells at 10 uM after 48 hrs by SRB assay relative to control; conditions: SF-295, 48 h, read-out: GI; in short: as §1
[11] = Growth inhibition of human SNB75 cells at 10 uM after 48 hrs by SRB assay relative to control; conditions: SNB-75, 48 h, read-out: GI; in short: as §2
[12] = Growth inhibition of human MALME-3M cells at 10 uM after 48 hrs by SRB assay relative to control; conditions: read-out: GI; in short: as §1
[13] = Growth inhibition of human M14 cells at 10 uM after 48 hrs by SRB assay relative to control; conditions: M14, 48 h, read-out: GI; in short: as §1
[14] = Growth inhibition of human SK-MEL-2 cells at 10 uM after 48 hrs by SRB assay relative to control; conditions: SK-MEL-2, 48 h, read-out: GI; in short: as §2
[15] = Growth inhibition of human IGROV1 cells at 10 uM after 48 hrs by SRB assay relative to control; conditions: IGROV-1, 48 h, read-out: GI; in short: as §1
[16] = Growth inhibition of human OVCAR5 cells at 10 uM after 48 hrs by SRB assay relative to control; conditions: OVCAR-5, 48 h, read-out: GI; in short: as §1
[17] = Growth inhibition of human NCI/ADR-RES cells at 10 uM after 48 hrs by SRB assay relative to control; conditions: read-out: GI; in short: as §1
[18] = Growth inhibition of human ACHN cells at 10 uM after 48 hrs by SRB assay relative to control; conditions: read-out: GI; in short: as §1
[19] = Growth inhibition of human PC3 cells at 10 uM after 48 hrs by SRB assay relative to control; conditions: PC-3, 48 h, read-out: GI; in short: as §1
[20] = Growth inhibition of human BT549 cells at 10 uM after 48 hrs by SRB assay relative to control; conditions: BT-549, 48 h, read-out: GI; in short: as §1
[21] = Growth inhibition of human T47D cells at 10 uM after 48 hrs by SRB assay relative to control; conditions: read-out: GI; in short: as §2
[22] = Growth inhibition of human MDA-MB-468 cells at 10 uM after 48 hrs by SRB assay relative to control; conditions: MDA-MB-468, 48 h, read-out: GI; in short: as §1
Cancer cell lines [23] = experiment: Potency index, ratio of 5-fluorouracil GI50 to compound GI50 for human breast cancer cells
In short: (§3)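 GI50 for each cell line came from NCI panel testing over a 5-log dose range, with 5-fluorouracil tested alongside as the reference drug. The index relates the 5-fluorouracil GI50 to the compound GI50 within each tumour subpanel.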

Melanoma cell = experiment: Potency index, ratio of 5-fluorouracil GI50 to compound GI50 for human melanoma cells; in short: as §3
Cancer cell lines [24] = experiment: Potency index, ratio of 5-fluorouracil GI50 to compound GI50 for human colon cancer cells; in short: as §3
Cancer cell lines [25] = experiment: Potency index, ratio of 5-fluorouracil GI50 to compound GI50 for human non-small cell lung cancer cells; in short: as §3
[26] = Growth inhibition of human CNS cancer cells after 48 hrs by SRB assay; conditions: Cancer cell lines
In short: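 Five-log dose range against NCI tumor cell lines, monitoring GI50, TGI and LC50 for each cell line; MG-MID values derived across the panel; 5-fluorouracil positive control.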

[27] = Growth inhibition of human leukemia cells after 48 hrs by SRB assay; conditions: Leukemia cell
In short: (§4)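 Follow-up NCI panel testing over a 5-log dose range for each cell line. GI50, TGI and LC50 were monitored, with 5-fluorouracil run as the positive control. Values are grouped by tumour subpanel.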

[28] = Growth inhibition of human non-small cell lung cancer cells after 48 hrs by SRB assay; conditions: Cancer cell lines; in short: as §4
[29] = Growth inhibition of human ovarian cancer cells after 48 hrs by SRB assay; conditions: Cancer cell lines; in short: as §4
[30] = Growth inhibition of human prostate cancer cells after 48 hrs by SRB assay; conditions: Cancer cell lines; in short: as §4
[31] = Growth inhibition of human breast cancer cells after 48 hrs by SRB assay; conditions: Cancer cell lines; in short: as §4

With `COc1ccc(-n2c(SCc3cc(OC)c(OC)c(OC)c3)nc3ccc(C)cc3c2=O)c(OC)c1` the inhibition of growth at 10 µM [1] was 85.6%, the inhibition of growth at 10 µM [2] was 52.6% and the inhibition of growth at 10 µM [3] was 82.2%. The inhibition of growth at 10 µM [4] was 95.4%, the inhibition of growth at 10 µM [5] was under 10% and the inhibition of growth at 10 µM [6] was 81.9%. The inhibition of growth at 10 µM [7] was 76.4%, the inhibition of growth at 10 µM [8] was 81.9% and the inhibition of growth at 10 µM [9] was 27.9%. For the same compound, the inhibition of growth at 10 µM [10] was 93.7%, the inhibition of growth at 10 µM [11] was 70.4% and the inhibition of growth at 10 µM [12] was 74.5%. It also gave an inhibition of growth at 10 µM [13] of 88.8%, an inhibition of growth at 10 µM [14] of under 10% and an inhibition of growth at 10 µM [15] of 64.3%. For the same compound, the inhibition of growth at 10 µM [16] was 56.8%, the inhibition of growth at 10 µM [17] was 98.6% and the inhibition of growth at 10 µM [18] was 55.1%. It also gave an inhibition of growth at 10 µM [19] of 91.3%, an inhibition of growth at 10 µM [20] of 67.9% and an inhibition of growth at 10 µM [21] of 66.9%. The inhibition of growth at 10 µM [22] was 83%, the RatioGI50 (Cancer cell lines [23]) was 2 - 10 and the RatioGI50 (Melanoma cell) was 2 - 10. The RatioGI50 (Cancer cell lines [24]) was 2 - 10, the RatioGI50 (Cancer cell lines [25]) was 2 - 10 and the GI50 [26] was 9.6 µM. The LC50 (lethal concentration, 50% net cell kill) [26] was over 100 µM, the TGI [26] was 84.6 µM and the GI50 [27] was 2.5 µM. It also gave a TGI [27] of 56.2 µM, a CC50 ([27]; read-out: LC50 (the source's name)) of over 100 µM and a GI50 [28] of 17.7 µM. It also gave an LC50 (concentration killing 50% of cells) [28] of over 100 µM, a TGI [28] of 96.5 µM and a GI50 [29] of 5.1 µM. The LC50 (50% lethal concentration) [29] was over 100 µM, the TGI [29] was 86.7 µM and the GI50 [30] was 3.7 µM. For the same compound, the LC50 (concentration killing 50% of cells) [30] was over 100 µM, the TGI [30] was over 100 µM and the GI50 [31] was 4.1 µM. The LC50 [31] was over 100 µM and the TGI [31] was 84.9 µM.
